Most compounds without a hit are left out; they make up all but 1.8% or so of the library.
APJ ag: agonists of human apelin receptor APJ, primary screen, CHO-K1 cells, PathHunter beta-arrestin, luminescence; P35414; 0% DMSO wells, 100% apelin; activation, % at 20 µM; hit rate 0.11% among 330,000; AID 2520, 2010;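 active = activation more than six SD over the plate average, tested at 20 µM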
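Test system: CHO-K1 APJ beta-arrestin complementation cell line | Compound: Single test compound dose, 20 µM final, 1% DMSO | Incubation: Compound 90 min 25 °C, reagent 1 h | Measured by: beta-gal luminescence | Read-out basis: APJ–arrestin association signal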
CCR6 antag: CCR6 receptor antagonists, primary screen, cell-based, CHO-K1, luminescence, beta-arrestin, uHTS; C-C chemokine receptor type 6 (Homo sapiens), P51684; CHO-K1 CCR6 PathHunter beta-arrestin, CCL20-stimulated; inhibition, % at 20 µM; hit rate 0.49% among 340,000;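 active = compounds whose inhibition of the agonist-driven luminescence signal at 20 µM reaches about 50%, limit read from the data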;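 also: cells stimulated with CCL20 at 14 nM final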
Target sequence (P51684 whole entry, looked up): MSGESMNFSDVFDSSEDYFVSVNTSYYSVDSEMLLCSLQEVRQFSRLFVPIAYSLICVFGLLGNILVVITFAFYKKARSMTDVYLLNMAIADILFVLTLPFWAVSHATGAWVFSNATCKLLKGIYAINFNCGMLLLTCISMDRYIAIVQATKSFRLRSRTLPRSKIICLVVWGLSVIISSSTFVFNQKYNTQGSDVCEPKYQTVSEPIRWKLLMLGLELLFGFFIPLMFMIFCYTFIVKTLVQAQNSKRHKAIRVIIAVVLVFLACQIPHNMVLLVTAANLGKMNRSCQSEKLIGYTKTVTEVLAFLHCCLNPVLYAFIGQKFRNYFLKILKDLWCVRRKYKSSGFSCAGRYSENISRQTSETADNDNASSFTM
Beta2AR agonist: beta2AR agonists driving receptor internalization, primary screen, cell-based, FAP fluorogen, flow cytometry. Beta-2 adrenergic receptor (Homo sapiens), P07550. Am2.2-beta2AR cells. response, % (test concentration not listed). hit rate 0.43% among 340,000. AID 504454, 2011;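 active = response above a set limit, near 3 SD of response in nonfluorescent compounds, cut at about 42% in these data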
EBI2 block: EBI2 receptor antagonists, beta-arrestin recruitment, primary screen, cell-based, luminescence, 7a,25-OHC stimulation, uHTS | 7a,25-OHC stimulated | inhibition, % at 5 µM | hit rate 0.81% among 360,000 | AID 651636, 2012; in the data active = inhibition above about 38%;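 also: enzyme fragment complementation signal reports receptor beta-arrestin coupling in cells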
APJ antagonist: antagonists of human apelin receptor APJ, primary screen, CHO-K1 cells, beta-arrestin complementation, luminescence. P35414. hit rate 0.32% among 330,000. inhibition, % at 20 µM. AID 2521, 2010;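 active = inhibition above about 40% at 20 µM, limit read from the data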;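 also: cells challenged with 10 nM apelin-13 agonist together with compound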
CXCR6 block: CXCR6 receptor inhibitors, primary screen, cell-based, beta-arrestin, luminescence, CHO-K1 PathHunter, 1536-well; inhibition, % at 20 µM; hit rate 0.36% among 360,000; AID 602244, 2012; C-X-C chemokine receptor type 6 (Homo sapiens), O00574; in the data active = inhibition above about 34%, passing the limit was not always enough;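 also: antagonist mode with CXCL16 agonist at 10 nM final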
EBI2 antag conf: EBI2 antagonist hit retest, beta-arrestin, confirmation, cell-based, single concentration, luminescence, 7a,25-OHC stimulation; hit rate 29% among 2,400; inhibition, % at 5 µM; shares compounds with EBI2 block; 7a,25-OHC antagonism;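 active = inhibition of at least 50%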
EBI2 ag: EBI2 agonist activity of antagonist hits, confirmation, counter-screen for EBI2 antagonist project, cell-based, single concentration, agonist mode, luminescence. shares compounds with EBI2 block. EBI2-expressing cells, 60 min; 0% vehicle, 100% 7α,25-dihydroxycholesterol control. activation, % at 5 µM. 2,400 tested, under 10 active. AID 652000, 2013;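 active = activation of at least 50%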
bGal cs: E. coli beta-galactosidase enzyme inhibition, confirmation, counter-screen for EBI2 antagonist project, biochemical, luminescence, single concentration | AID 652176, 2013 | shares compounds with EBI2 block | hit rate 1% among 2,400 | purified beta-galactosidase, luminescent Galacton Star, 15 min | inhibition, % at 5 µM;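 active = replicate-average signal at least 3 plate SD below neutral wells, shown as high inhibition, flagging enzyme-inhibiting false positives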;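 also: higher means stronger loss of beta-gal luminescence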
Numbers stand for hits.

How did Cc1ccc(/C=C/C(=O)c2ccc(N3CCOCC3)cc2)s1 do in these assays?
APJ ag: inactive; CCR6 antag: inactive; Beta2AR agonist: inactive; EBI2 block: 65; APJ antagonist: inactive; CXCR6 block: inactive; EBI2 antag conf: inactive; EBI2 ag: inactive; bGal cs: inactive

What do the screens show for `CCOc1ccc(/C=C2/SC(=O)NC2=S)cc1`?
APJ ag: inactive; CCR6 antag: inactive; Beta2AR agonist: inactive; EBI2 block: inactive; APJ antagonist: inactive; CXCR6 block: inactive

Results for COc1ccc(OC2CCN(C(=O)Nc3ccc(C)cc3)CC2)cc1 ?
APJ ag: inactive; CCR6 antag: inactive; Beta2AR agonist: inactive; EBI2 block: 82.9; APJ antagonist: inactive; CXCR6 block: inactive; EBI2 antag conf: 61.3; EBI2 ag: inactive; bGal cs: inactive

What do the screens show for `CCCc1cnc(Nc2nc(C(N)Cc3ccc(C(F)(F)F)cc3)cs2)nc1` (configuration not stated)?
EBI2 block: inactive; CXCR6 block: inactive

How did CC(=O)Nc1cc(-c2ccc(N(C)C)cc2)cn2c(-c3ccc(F)cc3)cnc12 do in these assays?
EBI2 block: 54; CXCR6 block: inactive; EBI2 antag conf: 54; EBI2 ag: inactive; bGal cs: inactive

What do the screens show for `Cc1nc(SC(C)C(=O)c2c(N)n(C)c(=O)n(C)c2=O)c2c(C)c(C)sc2n1` (configuration not stated)?
APJ ag: inactive; CCR6 antag: inactive; Beta2AR agonist: inactive; EBI2 block: 46.7; APJ antagonist: inactive; CXCR6 block: inactive; EBI2 antag conf: 51.2; EBI2 ag: inactive; bGal cs: inactive

What do the screens show for `O=S(=O)(c1cccs1)N1CCN(CCOc2ccc(Cl)cc2)CC1`?
APJ ag: inactive; CCR6 antag: inactive; Beta2AR agonist: inactive; EBI2 block: 63.5; APJ antagonist: inactive; CXCR6 block: inactive; EBI2 antag conf: inactive; EBI2 ag: inactive; bGal cs: inactive

How did Cc1ccc(OCCNC(=O)c2cccc(Oc3ccc(C(F)(F)F)cc3[N+](=O)[O-])c2)cc1 do in these assays?
APJ ag: inactive; CCR6 antag: inactive; Beta2AR agonist: inactive; EBI2 block: 40.4; APJ antagonist: inactive; CXCR6 block: inactive; EBI2 antag conf: inactive; EBI2 ag: inactive; bGal cs: inactive

Results for Cc1cccc(C=NOCCc2ccccc2)n1 ?
CCR6 antag: inactive; Beta2AR agonist: inactive; EBI2 block: inactive; CXCR6 block: inactive

How did CN(CC(=O)Nc1cccc(F)c1)C(=O)c1ccccc1-n1cnnn1 do in these assays?
APJ ag: inactive; CCR6 antag: inactive; Beta2AR agonist: inactive; EBI2 block: inactive; APJ antagonist: inactive; CXCR6 block: inactive

How did O=C(Cn1cc(C(=O)C(=O)N2CCOCC2)c2ccccc21)Nc1cccc(C(F)(F)F)c1 do in these assays?
EBI2 block: inactive; CXCR6 block: inactive

From PubChem BioAssay
